Tests used:
[1] = test system: Human immunodeficiency virus 1; test: Antiviral activity against HIV-1 pseudotyped virus expressing HIV-1 isolate AD envelope QA790.204I.ENV.E2 assessed as reduction of luciferase production after 3 days by single-cycle neutralization assay; type: functional, organism-based; conditions: Human immunodeficiency virus 1, 72 h
Outline: (§1)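 Single-cycle assay using pseudoviruses carrying Env from primary HIV-1 isolates of subtypes A, A/D, A/G, B, C and D reference viruses. Read-out is luciferase production, and IC50 is determined.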

[2] = test system: Human immunodeficiency virus 1; test: Antiviral activity against HIV-1 pseudotyped virus expressing HIV-1 isolate AG envelope CRF02_AG (clone 263) assessed as reduction of luciferase production after 3 days by single-cycle neutralization assay; type: functional, organism-based; conditions: Human immunodeficiency virus 1, 72 h; outline: as §1
[3] = test system: Human immunodeficiency virus 1; test: Antiviral activity against HIV-1 pseudotyped virus expressing HIV-1 isolate AG envelope CRF02_AG (clone 211) assessed as reduction of luciferase production after 3 days by single-cycle neutralization assay; type: functional, organism-based; conditions: Human immunodeficiency virus 1, 72 h; outline: as §1
[4] = test system: Human immunodeficiency virus 1; test: Antiviral activity against HIV-1 pseudotyped virus expressing HIV-1 isolate B envelope pREJO4541 clone 67 (SVPB16) assessed as reduction of luciferase production after 3 days by single-cycle neutralization assay; type: functional, organism-based; conditions: Human immunodeficiency virus 1, 72 h; outline: as §1
[5] = test system: Human immunodeficiency virus 1; test: Antiviral activity against HIV-1 3B infected in human MT-2 cells assessed as reduction in p24 antigen level incubated for overnight measured on fourth day post infection by multi-cycle infection assay based sandwich ELISA; type: functional, organism-based; conditions: Human immunodeficiency virus 1, 3B, MT2
Outline: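 Multi-cycle infection in MT-2 cells; read-out is reduction of p24 levels. IC50 derived from dose-response.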

[6] = test system: Human immunodeficiency virus 1; test: Antiviral activity against HIV-1 NL4-3-HXB2 pseudovirus co-transfected with luciferase gene infected in human TZM-bl cells assessed as reduction of luciferase production after 3 days by single-cycle neutralization assay; type: functional, organism-based; conditions: Human immunodeficiency virus 1, NL4-3-HXB2, TZM-bl, 72 h
Outline: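 Single-cycle neutralization in TZM-bl cells; read-out is reduction of luciferase production. IC50 derived from dose-response.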

[7] = Cytotoxicity against human MT2 cells after 4 days by XTT assay; type: cell-based
[8] = Cytotoxicity against human TZM-bl cells after 3 days by XTT assay; type: cell-based
[9] = test system: Human immunodeficiency virus 1; test: Antiviral activity against HIV-1 pseudotyped virus expressing HIV-1 isolate A envelope QB726.70M.ENV.B3 assessed as reduction of luciferase production after 3 days by single-cycle neutralization assay; type: functional, organism-based; conditions: Human immunodeficiency virus 1, 72 h; outline: as §1
[10] = test system: Human immunodeficiency virus 1; test: Antiviral activity against HIV-1 pseudotyped virus expressing HIV-1 isolate A envelope QF495.23M.ENV.A3 assessed as reduction of luciferase production after 3 days by single-cycle neutralization assay; type: functional, organism-based; conditions: Human immunodeficiency virus 1, 72 h; outline: as §1
[11] = test system: Human immunodeficiency virus 1; test: Antiviral activity against HIV-1 pseudotyped virus expressing HIV-1 isolate A envelope QF495.23M.ENV.B2 assessed as reduction of luciferase production after 3 days by single-cycle neutralization assay; type: functional, organism-based; conditions: Human immunodeficiency virus 1, 72 h; outline: as §1
[12] = test system: Human immunodeficiency virus 1; test: Antiviral activity against HIV-1 pseudotyped virus expressing HIV-1 isolate A envelope QH343.21M.ENV.A10 assessed as reduction of luciferase production after 3 days by single-cycle neutralization assay; type: functional, organism-based; conditions: Human immunodeficiency virus 1, 72 h; outline: as §1
[13] = test system: Human immunodeficiency virus 1; test: Antiviral activity against HIV-1 pseudotyped virus expressing HIV-1 isolate AD envelope QA790.204I.ENV.A4 assessed as reduction of luciferase production after 3 days by single-cycle neutralization assay; type: functional, organism-based; conditions: Human immunodeficiency virus 1, 72 h; outline: as §1
[14] = test system: Human immunodeficiency virus 1; test: Antiviral activity against HIV-1 pseudotyped virus expressing HIV-1 isolate B envelope pRHPA4259 clone 7 (SVPB14) assessed as reduction of luciferase production after 3 days by single-cycle neutralization assay; type: functional, organism-based; conditions: Human immunodeficiency virus 1, 72 h; outline: as §1
[15] = test system: Human immunodeficiency virus 1; test: Antiviral activity against HIV-1 pseudotyped virus expressing HIV-1 isolate B envelope pCAAN5342 clone A2 (SVPB19) assessed as reduction of luciferase production after 3 days by single-cycle neutralization assay; type: functional, organism-based; conditions: Human immunodeficiency virus 1, 72 h; outline: as §1
[16] = test system: Human immunodeficiency virus 1; test: Antiviral activity against HIV-1 pseudotyped virus expressing HIV-1 isolate B envelope PVO, clone 4 (SVPB11) assessed as reduction of luciferase production after 3 days by single-cycle neutralization assay; type: functional, organism-based; conditions: Human immunodeficiency virus 1, 72 h; outline: as §1
[17] = test system: Human immunodeficiency virus 1; test: Antiviral activity against HIV-1 pseudotyped virus expressing HIV-1 isolate B envelope SC422661, clone B (SVPB8) assessed as reduction of luciferase production after 3 days by single-cycle neutralization assay; type: functional, organism-based; conditions: Human immunodeficiency virus 1, 72 h; outline: as §1
[18] = test system: Human immunodeficiency virus 1; test: Antiviral activity against HIV-1 pseudotyped virus expressing HIV-1 isolate C envelope Du156, clone 12 (SVPC3) assessed as reduction of luciferase production after 3 days by single-cycle neutralization assay; type: functional, organism-based; conditions: Human immunodeficiency virus 1, 72 h; outline: as §1
[19] = test system: Human immunodeficiency virus 1; test: Antiviral activity against HIV-1 pseudotyped virus expressing HIV-1 isolate C envelope ZM233M.PB6, SVPC9 assessed as reduction of luciferase production after 3 days by single-cycle neutralization assay; type: functional, organism-based; conditions: Human immunodeficiency virus 1, 72 h; outline: as §1
[20] = test system: Human immunodeficiency virus 1; test: Antiviral activity against HIV-1 pseudotyped virus expressing HIV-1 isolate C envelope ZM135M.PL10a, SVPC15 assessed as reduction of luciferase production after 3 days by single-cycle neutralization assay; type: functional, organism-based; conditions: Human immunodeficiency virus 1, 72 h; outline: as §1
[21] = test system: Human immunodeficiency virus 1; test: Antiviral activity against HIV-1 pseudotyped virus expressing HIV-1 isolate C envelope HIV-25925-2, clone 22 assessed as reduction of luciferase production after 3 days by single-cycle neutralization assay; type: functional, organism-based; conditions: Human immunodeficiency virus 1, 72 h; outline: as §1
[22] = test system: Human immunodeficiency virus 1; test: Antiviral activity against HIV-1 pseudotyped virus expressing HIV-1 isolate C envelope HIV-26191-2, clone 48 assessed as reduction of luciferase production after 3 days by single-cycle neutralization assay; type: functional, organism-based; conditions: Human immunodeficiency virus 1, 72 h; outline: as §1
[23] = test system: Human immunodeficiency virus 1; test: Antiviral activity against HIV-1 pseudotyped virus expressing HIV-1 isolate D envelope QA013.70I.ENV.M12 assessed as reduction of luciferase production after 3 days by single-cycle neutralization assay; type: functional, organism-based; conditions: Human immunodeficiency virus 1, 72 h; outline: as §1
[24] = test system: Human immunodeficiency virus 1; test: Antiviral activity against HIV-1 pseudotyped virus expressing HIV-1 isolate D envelope QA465.59M.ENV.A1 assessed as reduction of luciferase production after 3 days by single-cycle neutralization assay; type: functional, organism-based; conditions: Human immunodeficiency virus 1, 72 h; outline: as §1
[25] = test system: Human immunodeficiency virus 1; test: Antiviral activity against HIV-1 pseudotyped virus expressing HIV-1 isolate D envelope QA465.59M.ENV.D1 assessed as reduction of luciferase production after 3 days by single-cycle neutralization assay; type: functional, organism-based; conditions: Human immunodeficiency virus 1, 72 h; outline: as §1
[26] = test system: Human immunodeficiency virus 1; test: Antiviral activity against HIV-1 pseudotyped virus expressing HIV-1 isolate D envelope QD435.100M.ENV.B5 assessed as reduction of luciferase production after 3 days by single-cycle neutralization assay; type: functional, organism-based; conditions: Human immunodeficiency virus 1, 72 h; outline: as §1
[27] = test system: Human immunodeficiency virus 1; test: Antiviral activity against HIV-1 pseudotyped virus expressing HIV-1 isolate D envelope QD435.100M.ENV.A4 assessed as reduction of luciferase production after 3 days by single-cycle neutralization assay; type: functional, organism-based; conditions: Human immunodeficiency virus 1, 72 h; outline: as §1
[28] = test system: Human immunodeficiency virus 1; test: Antiviral activity against HIV-1 pseudotyped virus expressing HIV-1 isolate D envelope QD435.100M.ENV.E1 assessed as reduction of luciferase production after 3 days by single-cycle neutralization assay; type: functional, organism-based; conditions: Human immunodeficiency virus 1, 72 h; outline: as §1
[29] = Binding affinity to HIV-1 capsid protein C-terminal domain M184A/W185A mutant at 20 uM by isothermal titration calorimetric analysis; set-up: species or system Human immunodeficiency virus 1
Outline: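 ITC: 625 μM CTD M184A/W185A mutant titrated in 10 μL aliquots into 20 μM peptide in the cell. The integrated binding isotherm was fitted to a single-site binding equation to give Kd.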

[30] = Binding affinity to HIV-1 Yu2 full-length gp120 by surface plasmon resonance analysis; set-up: species or system Human immunodeficiency virus type 1 (isolate YU2)
Outline: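 Gp120 binding was measured by SPR. Sensorgrams were fitted to a 1:1 Langmuir model to give ka and kd, and Kd was calculated from these rate constants.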

[31] = Drug uptake in human HEK293T cells assessed as increase in fluorescence at 5 uM after 2 hrs by confocal microscopy; type: ADME, cell-based; conditions: hek-293t
Outline: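 HEK293T cells were incubated with 5 μM FITC-labeled peptide at 37°C for 2 h. Intracellular fluorescence was imaged by confocal microscopy, with DIC images alongside.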

CC[C@H](C)[C@H](NC(C)=O)C(=O)N[C@@H](CO)C(=O)N[C@@H](Cc1ccccc1)C(=O)N[C@@H]1CSCc2ccc(cc2)-c2ccc(cc2)CSC[C@@H](C(=O)N[C@@H](CCC(=O)O)C(=O)N[C@@H](CO)C(=O)NCC(=O)N[C@@H](CO)C(N)=O)NC(=O)[C@H](Cc2ccc(O)cc2)NC(=O)[C@H](Cc2ccc(O)cc2)NC(=O)[C@H](CC(=O)O)NC(=O)[C@H](CC(C)C)NC(=O)[C@H](CC(C)C)NC(=O)[C@H](CCC(=O)O)NC1=O
IC50 [1]: 7.7 µM | IC50 [2]: 4.4 µM | IC50 [3]: 4 µM | IC50 [4]: 3.4 µM | IC50 [5]: 2.8 µM | IC50 [6]: 1.9 µM | CC50 at 96 h [7]: > 103 µM | CC50 at 72 h [8]: > 103 µM | IC50 [9]: 15.4 µM | IC50 [10]: 1.4 µM | IC50 [11]: 10 µM | IC50 [12]: 15.4 µM | IC50 [13]: 7 µM | IC50 [14]: 1.6 µM | IC50 [15]: 4.6 µM | IC50 [16]: 3.5 µM | IC50 [17]: 3.7 µM | IC50 [18]: 17.9 µM | IC50 [19]: 3.6 µM | IC50 [20]: 1 µM | IC50 [21]: 1.1 µM | IC50 [22]: 6.3 µM | IC50 [23]: 15.4 µM | IC50 [24]: 15.4 µM | IC50 [25]: 7.7 µM | IC50 [26]: 15.4 µM | IC50 [27]: 1 µM | IC50 [28]: 15.4 µM | Kd [29]: 17.5 µM | Kd [30]: 7.4 µM

CC[C@H](C)[C@H](NC(C)=O)C(=O)N[C@@H](CO)C(=O)N[C@@H](Cc1ccccc1)C(=O)N[C@@H]1CSCc2ccc(cc2)-c2ccc(cc2)CSC[C@@H](C(=O)N[C@@H](CCC(=O)O)C(=O)N[C@@H](CO)C(=O)NCC(=O)N[C@@H](CO)C(N)=O)NC(=O)[C@H](Cc2ccc(O)cc2)NC(=O)[C@H](Cc2ccc(O)cc2)NC(=O)[C@H](CC(N)=O)NC(=O)[C@H](CC(C)C)NC(=O)[C@H](CC(C)C)NC(=O)[C@H](CCC(=O)O)NC1=O
IC50 [5]: 8.8 µM | IC50 [6]: 1.8 µM | CC50 at 96 h [7]: > 102 µM | CC50 at 72 h [8]: > 102 µM

CC[C@H](C)[C@H](NC(=S)Nc1ccc(-c2c3ccc(=O)cc-3oc3cc(O)ccc23)c(C(=O)O)c1)C(=O)N[C@@H](CO)C(=O)N[C@@H](Cc1ccccc1)C(=O)N[C@@H]1CSCc2ccc(cc2)-c2ccc(cc2)CSC[C@@H](C(=O)N[C@@H](CCC(=O)O)C(=O)N[C@@H](CO)C(=O)NCC(=O)N[C@@H](CO)C(=O)O)NC(=O)[C@H](Cc2ccc(O)cc2)NC(=O)[C@H](Cc2ccc(O)cc2)NC(=O)[C@H](CC(=O)O)NC(=O)[C@H](CC(C)C)NC(=O)[C@H](CC(C)C)NC(=O)[C@H](CCC(=O)O)NC1=O
Drug uptake [31]: Active

CC[C@H](C)[C@H](NC(C)=O)C(=O)N[C@@H](CO)C(=O)N[C@@H](Cc1ccccc1)C(=O)N[C@@H]1CSCc2ccc(cc2)-c2ccc(cc2)CSC[C@@H](C(=O)N[C@@H](CCC(=O)O)C(=O)N[C@@H](CO)C(=O)NCC(=O)N[C@@H](CO)C(N)=O)NC(=O)[C@H](Cc2ccc(O)cc2)NC(=O)[C@H](Cc2ccc(O)cc2)NC(=O)[C@H](CC(N)=O)NC(=O)[C@H](CC(C)C)NC(=O)[C@H](CC(C)C)NC(=O)[C@H](CCC(N)=O)NC1=O
IC50 [5]: 5.7 µM | IC50 [6]: 1.6 µM | CC50 at 96 h [7]: 51 µM | CC50 at 72 h [8]: > 102 µM

CC[C@H](C)[C@H](NC(C)=O)C(=O)N[C@@H](CO)C(=O)N[C@@H](Cc1ccccc1)C(=O)N[C@@H]1CSCc2ccc(cc2)-c2ccc(cc2)CSC[C@@H](C(=O)N[C@@H](CCC(=O)O)C(=O)N[C@@H](CO)C(=O)NCC(=O)N[C@@H](CO)C(N)=O)NC(=O)[C@H](C)NC(=O)[C@H](Cc2ccc(O)cc2)NC(=O)[C@H](CC(=O)O)NC(=O)[C@H](CC(C)C)NC(=O)[C@H](CC(C)C)NC(=O)[C@H](CCC(=O)O)NC1=O
IC50 [5]: 14 µM | IC50 [6]: 17.3 µM | CC50 at 96 h [7]: > 107 µM | CC50 at 72 h [8]: > 107 µM

Reference: ChEMBL document CHEMBL3232893, “Design of antiviral stapled peptides containing a biphenyl cross-linker” (Bioorg Med Chem Lett, 2014)
